# Test results published in ChEMBL document CHEMBL1129074, “Inhibitors of human immunodeficiency virus type 1 derived from gp41 transmembrane protein: structure--activity studies” (J Med Chem, 1996).
# Square brackets hold non-standard residues; d marks the D form. Peptide text beside a SMILES is read from it. Ahx = NCCCCCC(=O)O
# How the values were obtained:
# MT4 [1] = experiment: (§1) Inhibitory potency of gp41 fragment against HIV-1 induced cytopathic effect in MT-4 cell assay at 20 uM; type: functional; details: Homo sapiens
# Outline: (§2)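 MT4 cells (exponential growth) at 5×10^5 cells/mL infected with HIV-1 IIIB (100× TCID50) for 1 h at 37 °C, diluted 6-fold, added to serially diluted peptide in RPMI 1640/FCS medium; mock-infected controls. After 5 days at 37 °C, 5% CO2, cells lysed with Nonidet-40 and DNA content read by propidium iodide. Inhibition = restoration of infected-cell growth relative to uninfected controls; cytotoxicity measured in parallel.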
# MT4 [2] = experiment: Inhibitory potency of gp41 fragment against HIV-1 induced cytopathic effect in MT-4 cell assay at 200 uM; type: functional; details: Homo sapiens
# MT4 [3] = experiment: Inhibitory potency of gp41 fragment against HIV-1 induced cytopathic effect in MT-4 cell assay at 5 uM; type: functional; details: Homo sapiens
# MT4 [4] = experiment: Inhibitory potency of gp41 fragment against HIV-1 induced cytopathic effect in MT-4 cell assay at 6.4 uM; type: functional; details: Homo sapiens
# MT4 [5] = experiment: as §1; type: functional, Homo sapiens; details: Homo sapiens, MT4; outline: as §2
# MT4 [6] = experiment: Inhibitory potency of gp41 fragment against HIV-1 induced cytopathic effect in MT-4 cell assay at 8 uM; type: functional; details: Homo sapiens
# MT4 [7] = experiment: Inhibitory potency of gp41 fragment against HIV-1 induced cytopathic effect in MT-4 cell assay; type: functional, cell-based; details: Homo sapiens
# MT4 [8] = experiment: Inhibitory potency of gp41 fragment against HIV-1 induced cytopathic effect in MT-4 cell assay at 16 uM; type: functional; details: Homo sapiens
# MT4 [9] = experiment: Inhibitory potency of gp41 fragment against HIV-1 induced cytopathic effect in MT-4 cell assay at 40 uM; type: functional; details: Homo sapiens
# MT4 [10] = experiment: Inhibitory potency of gp41 fragment against HIV-1 induced cytopathic effect in MT-4 cell assay at 80 uM; type: functional; details: Homo sapiens
smiles,measurement,setting,value
CC[C@H](C)[C@H](NC(=O)CNC(=O)[C@H](Cc1c[nH]c2ccccc12)NC(=O)[C@@H](NC(=O)[C@@H](NC(=O)[C@H](CC(C)C)NC(=O)[C@H](CCC(N)=O)NC(=O)[C@H](CC(C)C)NC(=O)[C@H](CC(C)C)NC(=O)CNC(=O)CNC(=O)[C@H](CS)NC(C)=O)[C@@H](C)O)C(C)C)C(=O)N[C@@H](CCCCN)C(=O)N[C@@H](CCC(N)=O)C(=O)N[C@@H](CC(C)C)C(=O)N[C@@H](CCC(N)=O)C(=O)N[C@@H](C)C(=O)N[C@@H](CCCN=C(N)N)C(=O)N[C@H](C(=O)N[C@@H](CC(C)C)C(=O)O)[C@@H](C)CC (Ac-CGGLLQLTVWGIKQLQARIL-OH),inhibition at 20 µM,MT4 [1],30%
CC[C@H](C)[C@H](NC(=O)CNC(=O)[C@H](Cc1c[nH]c2ccccc12)NC(=O)[C@@H](NC(=O)[C@@H](NC(=O)[C@H](CC(C)C)NC(=O)[C@H](CCC(N)=O)NC(=O)[C@H](CC(C)C)NC(=O)[C@H](CC(C)C)NC(=O)[C@H](Cc1c[nH]cn1)NC(=O)[C@H](CCC(N)=O)NC(=O)[C@H](CCC(N)=O)NC(=O)[C@H](C)NC(=O)[C@H](CCC(=O)O)NC(=O)[C@@H](NC(=O)[C@H](C)NC(=O)[C@H](CCCN=C(N)N)NC(=O)[C@H](CC(C)C)NC(=O)[C@H](CC(C)C)NC(=O)[C@H](CC(N)=O)NC(=O)[C@H](CC(N)=O)NC(C)=O)[C@@H](C)CC)[C@@H](C)O)C(C)C)C(=O)N[C@@H](C)C(=O)N[C@@H](C)C(=O)N[C@@H](CC(C)C)C(=O)N[C@@H](CCC(N)=O)C(=O)N[C@@H](C)C(=O)N[C@@H](CCCN=C(N)N)C(=O)N[C@H](C(=O)N[C@@H](C)C(=O)N[C@@H](C)C(=O)N[C@H](C(=O)N[C@@H](CCC(=O)O)C(=O)N[C@@H](C)C(=O)N[C@@H](Cc1ccc(O)cc1)C(=O)N[C@@H](CC(C)C)C(=O)N[C@@H](C)C(=O)N[C@@H](C)C(=O)N[C@@H](CCC(N)=O)C(=O)O)C(C)C)[C@@H](C)CC (Ac-NNLLRAIEAQQHLLQLTVWGIAALQARIAAVEAYLAAQ-OH),inhibition at 20 µM,MT4 [1],22%
CC[C@H](C)[C@H](NC(=O)CCCCCNC(=O)CCCCCNC(=O)CCCCCNC(=O)[C@H](CC(C)C)NC(=O)[C@H](CCC(N)=O)NC(=O)[C@H](CC(C)C)NC(=O)[C@H](CC(C)C)NC(=O)[C@H](Cc1c[nH]cn1)NC(=O)[C@H](CCC(N)=O)NC(C)=O)C(=O)N[C@@H](CCCCN)C(=O)N[C@@H](CCC(N)=O)C(=O)N[C@@H](CC(C)C)C(=O)N[C@@H](CCC(N)=O)C(=O)N[C@@H](C)C(=O)N[C@@H](CCCN=C(N)N)C(=O)N[C@H](C(=O)N[C@@H](CC(C)C)C(=O)N[C@@H](C)C(=O)N[C@H](C(=O)N[C@@H](CCC(=O)O)C(=O)O)C(C)C)[C@@H](C)CC (Ac-QHLLQL[Ahx][Ahx][Ahx]IKQLQARILAVE-OH),inhibition at 200 µM,MT4 [2],0%
CC[C@H](C)[C@H](N)C(=O)N[C@@H](CCCCN)C(=O)N[C@@H](CCC(N)=O)C(=O)N[C@@H](CC(C)C)C(=O)N[C@@H](CCC(N)=O)C(=O)N[C@@H](C)C(=O)N[C@@H](CCCN=C(N)N)C(=O)N[C@H](C(=O)N[C@@H](CC(C)C)C(=O)N[C@@H](C)C(=O)N[C@H](C(=O)N[C@@H](CCC(=O)O)C(=O)N[C@@H](CCCN=C(N)N)C(=O)N[C@@H](Cc1ccc(O)cc1)C(=O)N[C@@H](CC(C)C)C(=O)N[C@@H](CCCCN)C(=O)N[C@@H](CC(=O)O)C(=O)N[C@@H](CCC(N)=O)C(=O)O)C(C)C)[C@@H](C)CC (H-IKQLQARILAVERYLKDQ-OH),inhibition at 200 µM,MT4 [2],0%
CC[C@H](C)[C@H](NC(=O)CNC(=O)[C@H](Cc1c[nH]c2ccccc12)NC(=O)[C@@H](NC(=O)[C@@H](NC(=O)[C@H](CC(C)C)NC(=O)[C@H](CCC(N)=O)NC(=O)[C@H](CC(C)C)NC(=O)[C@H](CC(C)C)NC(=O)[C@H](Cc1c[nH]cn1)NC(=O)[C@H](CCC(N)=O)NC(=O)[C@H](CCC(N)=O)NC(=O)[C@H](C)NC(=O)[C@H](CCC(=O)O)NC(=O)[C@@H](NC(=O)[C@H](C)NC(=O)[C@H](CCCN=C(N)N)NC(=O)[C@H](CC(C)C)NC(=O)[C@H](CC(C)C)NC(=O)[C@H](CC(N)=O)NC(=O)[C@@H](N)CC(N)=O)[C@@H](C)CC)[C@@H](C)O)C(C)C)C(=O)N[C@@H](CCCCN)C(=O)N[C@@H](CCC(N)=O)C(=O)N[C@@H](CC(C)C)C(=O)N[C@@H](CCC(N)=O)C(=O)N[C@@H](C)C(=O)N[C@@H](CCCN=C(N)N)C(=O)N[C@H](C(=O)N[C@@H](CC(C)C)C(=O)N[C@@H](C)C(=O)N[C@H](C(=O)N[C@@H](CCC(=O)O)C(=O)O)C(C)C)[C@@H](C)CC (H-NNLLRAIEAQQHLLQLTVWGIKQLQARILAVE-OH),inhibition at 5 µM,MT4 [3],37%
CCCCCCCCCCCCC(N)C(=O)N[C@@H](CC(C)C)C(=O)N[C@@H](CCC(N)=O)C(=O)N[C@@H](CC(C)C)C(=O)N[C@H](C(=O)N[C@H](C(=O)N[C@@H](Cc1c[nH]c2ccccc12)C(=O)NCC(=O)N[C@H](C(=O)N[C@@H](CCCCN)C(=O)N[C@@H](CCC(N)=O)C(=O)N[C@@H](CC(C)C)C(=O)N[C@@H](CCC(N)=O)C(=O)N[C@@H](C)C(=O)N[C@@H](CCCN=C(N)N)C(=O)N[C@H](C(=O)O)[C@@H](C)CC)[C@@H](C)CC)C(C)C)[C@@H](C)O (some centres undefined) (HELM PEPTIDE1{[CCCCCCCCCCCCC(N)C(=O)[*:2]].L.Q.L.T.V.W.G.I.K.Q.L.Q.A.R.I}$$$$V2.0),inhibition at 6.4 µM,MT4 [4],37%
CCCCCCCCCCCCC(N)C(=O)N[C@@H](CCC(N)=O)C(=O)N[C@@H](Cc1c[nH]cn1)C(=O)N[C@@H](CC(C)C)C(=O)N[C@@H](CC(C)C)C(=O)N[C@@H](CCC(N)=O)C(=O)N[C@@H](CC(C)C)C(=O)N[C@H](C(=O)N[C@H](C(=O)N[C@@H](Cc1c[nH]c2ccccc12)C(=O)NCC(=O)N[C@H](C(=O)N[C@@H](CCCCN)C(=O)N[C@@H](CCC(N)=O)C(=O)N[C@@H](CC(C)C)C(=O)N[C@@H](CCC(N)=O)C(=O)N[C@@H](C)C(=O)N[C@@H](CCCN=C(N)N)C(=O)N[C@H](C(=O)N[C@@H](CC(C)C)C(=O)N[C@@H](C)C(=O)N[C@H](C(=O)N[C@@H](CCC(=O)O)C(=O)N[C@@H](CCCN=C(N)N)C(=O)N[C@@H](Cc1ccc(O)cc1)C(=O)N[C@@H](CC(C)C)C(=O)N[C@@H](CCCCN)C(=O)N[C@@H](CC(=O)O)C(=O)N[C@@H](CCC(N)=O)C(=O)O)C(C)C)[C@@H](C)CC)[C@@H](C)CC)C(C)C)[C@@H](C)O (some centres undefined) (HELM PEPTIDE1{[CCCCCCCCCCCCC(N)C(=O)[*:2]].Q.H.L.L.Q.L.T.V.W.G.I.K.Q.L.Q.A.R.I.L.A.V.E.R.Y.L.K.D.Q}$$$$V2.0),inhibition at 20 µM,MT4 [5],0%
same,inhibition at 5 µM,MT4 [3],10%
same,inhibition at 8 µM,MT4 [6],15%
CCCCCCCCCCCCC(N)C(=O)N[C@@H](CCC(N)=O)C(=O)N[C@@H](CC(C)C)C(=O)N[C@H](C(=O)N[C@H](C(=O)N[C@@H](Cc1c[nH]c2ccccc12)C(=O)NCC(=O)N[C@H](C(=O)N[C@@H](CCCCN)C(=O)N[C@@H](CCC(N)=O)C(=O)N[C@@H](CC(C)C)C(=O)N[C@@H](CCC(N)=O)C(=O)N[C@@H](C)C(=O)N[C@@H](CCCN=C(N)N)C(=O)N[C@H](C(=O)O)[C@@H](C)CC)[C@@H](C)CC)C(C)C)[C@@H](C)O (some centres undefined) (HELM PEPTIDE1{[CCCCCCCCCCCCC(N)C(=O)[*:2]].Q.L.T.V.W.G.I.K.Q.L.Q.A.R.I}$$$$V2.0),IC50,MT4 [7],8.9 µM
same,inhibition at 16 µM,MT4 [8],32%
CC[C@H](C)[C@H](NC(=O)[C@H](CCCN=C(N)N)NC(=O)[C@H](C)NC(=O)[C@H](CCC(N)=O)NC(=O)[C@H](CC(C)C)NC(=O)[C@H](CCC(N)=O)NC(=O)[C@H](CCCCN)NC(=O)[C@@H](NC(=O)CNC(=O)[C@H](Cc1c[nH]c2ccccc12)NC(=O)[C@@H](NC(=O)[C@@H](NC(=O)[C@H](CC(C)C)NC(=O)[C@H](CCC(N)=O)NC(=O)[C@H](CC(C)C)NC(=O)CCCCCN)[C@@H](C)O)C(C)C)[C@@H](C)CC)C(=O)O (HELM PEPTIDE1{[NCCCCCC(=O)[*:2]].L.Q.L.T.V.W.G.I.K.Q.L.Q.A.R.I}$$$$V2.0),inhibition at 40 µM,MT4 [9],33%
CC[C@H](C)[C@H](NC(=O)[C@H](CCCN=C(N)N)NC(=O)[C@H](C)NC(=O)[C@H](CCC(N)=O)NC(=O)[C@H](CC(C)C)NC(=O)[C@H](CCC(N)=O)NC(=O)[C@H](CCCCN)NC(=O)[C@@H](NC(=O)CNC(=O)[C@H](Cc1c[nH]c2ccccc12)NC(=O)[C@@H](NC(=O)[C@@H](NC(=O)[C@H](CC(C)C)NC(=O)[C@H](CCC(N)=O)NC(=O)CCCCCN)[C@@H](C)O)C(C)C)[C@@H](C)CC)C(=O)O (HELM PEPTIDE1{[NCCCCCC(=O)[*:2]].Q.L.T.V.W.G.I.K.Q.L.Q.A.R.I}$$$$V2.0),inhibition at 40 µM,MT4 [9],11%
CC[C@H](C)[C@H](NC(=O)[C@H](CCCN=C(N)N)NC(=O)[C@H](C)NC(=O)[C@H](CCC(N)=O)NC(=O)[C@H](CC(C)C)NC(=O)[C@H](CCC(N)=O)NC(=O)CCCCCNC(=O)CCCCCNC(=O)[C@@H](NC(=O)[C@@H](NC(=O)[C@H](CC(C)C)NC(=O)[C@H](CCC(N)=O)NC(=O)[C@H](CC(C)C)NC(=O)[C@H](CC(C)C)NC(=O)[C@H](Cc1c[nH]cn1)NC(=O)[C@H](CCC(N)=O)NC(C)=O)[C@@H](C)O)C(C)C)C(=O)N[C@@H](CC(C)C)C(=O)N[C@@H](C)C(=O)N[C@H](C(=O)N[C@@H](CCC(=O)O)C(=O)O)C(C)C (HELM PEPTIDE1{[ac].Q.H.L.L.Q.L.T.V.[O=C(CCCCCN[*:1])[*:2]].[O=C(CCCCCN[*:1])[*:2]].Q.L.Q.A.R.I.L.A.V.E}$$$$V2.0),inhibition at 80 µM,MT4 [10],27%
